# According to article PMC9593962 (Journal of chemical information and modeling, 2021):
# Experiments:
# hERG = hERG (Homo sapiens, UniProt Q12809); assay: Patch-clamp electrophysiology of hERG blockade in HEK 293 cells; assay type: cell-based; details: for IC50: read-out: IC50 at hERG, patch-clamp, whole cell tail currents
# Procedure, shortened: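 Whole-cell patch clamp of hERG (described as mutants) expressed in HEK 293 cells. Pipette: 10 mM KCl, 110 mM K-aspartate, 5 mM MgCl2, 5 mM Na2ATP, 10 mM EGTA, 5 mM HEPES, 1 mM CaCl2, pH 7.2. Holding at −80 mV, 1-s step to +50 mV, tail current read at −100 mV. Test compound freshly dissolved in Tyrode, used within two hours.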
# rDAT = rDAT (Rattus norvegicus, UniProt P23977); assay: Radioligand binding assay of rDAT with [3H]WIN35,428 in rat striatal membranes
# Sequence of rDAT (P23977 whole entry): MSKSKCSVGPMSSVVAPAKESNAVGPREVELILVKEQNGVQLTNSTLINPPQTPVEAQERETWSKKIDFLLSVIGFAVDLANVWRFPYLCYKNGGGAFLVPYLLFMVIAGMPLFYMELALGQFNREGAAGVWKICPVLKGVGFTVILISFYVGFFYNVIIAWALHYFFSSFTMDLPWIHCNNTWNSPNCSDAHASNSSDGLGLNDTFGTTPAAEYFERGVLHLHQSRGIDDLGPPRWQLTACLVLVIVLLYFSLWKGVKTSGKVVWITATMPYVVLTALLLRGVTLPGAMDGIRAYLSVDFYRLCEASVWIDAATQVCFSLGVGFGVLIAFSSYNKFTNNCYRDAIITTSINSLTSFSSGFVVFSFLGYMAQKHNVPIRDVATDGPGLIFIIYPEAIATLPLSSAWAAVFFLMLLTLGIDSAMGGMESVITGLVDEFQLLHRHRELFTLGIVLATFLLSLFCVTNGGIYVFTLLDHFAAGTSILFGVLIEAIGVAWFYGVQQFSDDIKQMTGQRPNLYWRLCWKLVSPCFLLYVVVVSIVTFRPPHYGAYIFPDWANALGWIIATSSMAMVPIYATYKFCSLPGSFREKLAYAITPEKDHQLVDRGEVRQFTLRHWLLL
# Sequence of hERG (Q12809 whole entry): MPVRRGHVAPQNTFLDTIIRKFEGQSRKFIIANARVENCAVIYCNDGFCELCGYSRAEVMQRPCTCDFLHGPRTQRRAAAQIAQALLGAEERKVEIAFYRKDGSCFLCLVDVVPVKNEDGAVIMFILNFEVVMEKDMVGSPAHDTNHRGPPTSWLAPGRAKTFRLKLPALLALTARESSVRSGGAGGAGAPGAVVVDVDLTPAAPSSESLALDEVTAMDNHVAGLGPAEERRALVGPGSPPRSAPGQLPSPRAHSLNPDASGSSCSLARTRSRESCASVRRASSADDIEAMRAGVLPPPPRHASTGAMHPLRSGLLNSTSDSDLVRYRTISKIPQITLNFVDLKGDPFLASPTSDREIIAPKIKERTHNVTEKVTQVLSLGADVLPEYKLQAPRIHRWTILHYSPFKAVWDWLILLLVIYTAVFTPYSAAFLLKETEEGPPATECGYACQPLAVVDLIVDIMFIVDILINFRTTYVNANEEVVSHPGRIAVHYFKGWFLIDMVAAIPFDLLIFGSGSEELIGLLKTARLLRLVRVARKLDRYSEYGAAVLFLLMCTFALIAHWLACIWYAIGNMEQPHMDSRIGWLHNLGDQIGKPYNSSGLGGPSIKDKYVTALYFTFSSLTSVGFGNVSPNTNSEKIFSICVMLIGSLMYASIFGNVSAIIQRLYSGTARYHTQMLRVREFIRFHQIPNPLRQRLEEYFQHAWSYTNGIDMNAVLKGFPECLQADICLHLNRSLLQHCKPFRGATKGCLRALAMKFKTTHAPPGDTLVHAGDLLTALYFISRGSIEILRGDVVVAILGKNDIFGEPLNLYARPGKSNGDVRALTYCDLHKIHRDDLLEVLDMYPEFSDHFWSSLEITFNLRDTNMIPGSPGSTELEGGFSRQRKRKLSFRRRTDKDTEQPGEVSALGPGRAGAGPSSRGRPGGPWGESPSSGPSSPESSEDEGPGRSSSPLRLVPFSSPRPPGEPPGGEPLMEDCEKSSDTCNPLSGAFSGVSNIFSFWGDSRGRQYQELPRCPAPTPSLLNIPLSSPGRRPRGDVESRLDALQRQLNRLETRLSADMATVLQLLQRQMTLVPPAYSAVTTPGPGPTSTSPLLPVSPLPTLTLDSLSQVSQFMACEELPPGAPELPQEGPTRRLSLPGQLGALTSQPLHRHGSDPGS
SMILES,"fold lower affinity than JJC8-016 at hERG (hERG; ratio of IC50 values, JJC8-088 versus JJC8-016)",IC50 (hERG) [nM],"fold higher affinity than JJC8-016 at DAT (rDAT; ratio of Ki values, JJC8-088 versus JJC8-016)","Ki (rDAT; read-out: Ki at DAT, [3H]WIN35,428 as the radioligand) [nM]"
[O-][S+](CCN1CCN(CC(O)Cc2ccccc2)CC1)C(c1ccc(F)cc1)c1ccc(F)cc1 (centres unmarked) [JJC8-088],~ 2 fold,130,~ 90 fold,2.6
Fc1ccc(C(SCCNCCCc2ccccc2)c2ccc(F)cc2)cc1 [JJC8-016],,60,,
